Drawing on ChEMBL document CHEMBL4765368, “Structure guided design and synthesis of furyl thiazolidinedione derivatives as inhibitors of GLUT 1 and GLUT 4, and evaluation of their anti-leukemic potential” (Eur J Med Chem, 2020), this text covers Activity, inhibition and CC50 for 2 molecules.

By inhibition is commonly meant the relative decrease from the control value, in per cent. In general, CC50 refers to the concentration at which the toxic effect on the cells reaches its halfway point.

Data set [1] can be described thus: Toxicity in SCID mouse xenografted with human CCRF-CEM cells assessed as body weight loss at 50 mg/kg, ip administered daily for 5 days with 2 days interval for 18 days. The format is organism-based. Particulars: in vivo, 432 h, time 18 day.
For data set [2], the target named is T1, Solute carrier family 2, facilitated glucose transporter member 1 (Homo sapiens) (UniProt P11166).
T1 sequence (whole entry): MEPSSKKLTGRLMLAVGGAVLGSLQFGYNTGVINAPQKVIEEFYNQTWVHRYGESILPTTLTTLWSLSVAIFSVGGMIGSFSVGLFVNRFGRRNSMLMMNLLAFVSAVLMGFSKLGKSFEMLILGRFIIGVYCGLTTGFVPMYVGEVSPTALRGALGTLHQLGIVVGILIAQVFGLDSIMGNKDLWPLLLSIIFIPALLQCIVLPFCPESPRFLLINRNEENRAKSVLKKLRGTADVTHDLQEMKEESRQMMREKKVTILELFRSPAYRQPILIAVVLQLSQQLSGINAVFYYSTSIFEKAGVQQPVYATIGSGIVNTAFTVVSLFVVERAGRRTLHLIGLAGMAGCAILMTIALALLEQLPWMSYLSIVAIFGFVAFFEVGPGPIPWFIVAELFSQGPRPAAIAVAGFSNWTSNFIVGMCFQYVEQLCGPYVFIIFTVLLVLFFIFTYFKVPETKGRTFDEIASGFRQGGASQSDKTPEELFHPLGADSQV
The experiment in a line: Inhibition of transport activity of human GLUT1 expressed in hexose transporter deficient VW4000fgy1 yeast cells assessed as reduction in transporter-mediated [14C]-hexose uptake into cells at 100 uM measured after 10 mins by scintillation counting method relative to control. Format: cell-based. The method in brief: (§1)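 The hxt0 yeast strain expressing one human GLUT was grown at 30 °C and resuspended in PBS pH 7.4 at OD600 ~10. Uptake was started with 14C-glucose at 5 mM final (GLUT1, GLUT4) or 14C-fructose at 10 mM final (GLUT5). It was quenched after 10 min with ice-cold 0.1 M KPi/0.1 M LiCl pH 5.5, filtered and counted by scintillation. Compound at 100 μM with 1% DMSO; DMSO control and phloretin 200 μM (GLUT1/4) or MSNBA 100 μM (GLUT5) as references. Triplicates.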

A further data set deals with HS27. In words: Cytotoxicity against human HS27 cells assessed as reduction in cell viability measured after 48 hrs by Hoechst 33342/propidium iodide staining based imaging analysis. Particulars: hs27, 48 h. In a few lines: (§2)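 Cells were seeded at 10,000 per well (HS-27 at 3,000) in 10% FBS RPMI (leukemic lines) or DMEM (MDA-MB-231, HS-27). Compound in DMSO (1% v/v final) at 0.5–100 µM for 48 h. Hoechst 33342 and PI were added 2 h before automated imaging; dead cells were co-stained. Quadruplicates. CC50 was taken by linear interpolation between the two concentrations nearest 50% death.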

For data set [3], the system named is CCRF-CEM. In words: Cell cycle arrest in human CCRF-CEM cells assessed as decrease in accumulation at G0/G1 phase measured after 72 hrs by NIM-DAPI staining based flow cytometry. Format: functional. In a few lines:
(§3)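 An asynchronous CEM culture was seeded at 100,000 cells/well in 1 mL complete RPMI and exposed to 10, 25 or 50 μM for 72 h. Controls were untreated cells, DMSO and hydrogen peroxide. Cells were pelleted at 262 g, resuspended, and stained with NIM-DAPI, which permeabilizes and stains DNA in one step. About 100,000 events per sample were read by flow cytometry. Triplicates.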

In data set [4] the target is T1, Solute carrier family 2, facilitated glucose transporter member 1 (Homo sapiens). The experiment in a line: Inhibition of GLUT1 in human CCRF-CEM cells assessed as upregulation of GRP78 expression at 10 uM measured after 6 hrs by Western blot analysis. The format is cell-based. The method in brief:
(§4)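 CEM cells were treated with 10 µM for 6 h. Untreated cells were the negative control and staurosporine the positive control. Cells were washed with cold PBS, lysed in Laemmli buffer with protease inhibitors, sonicated and quantified. Blots were blocked 45 min in PBS-Tween-5% milk, with primary antibody 3 h and secondary 1 h at room temperature.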
On the technique in general: Immunoblotting shows a protein as a band on a membrane.

The test system of data set [5] is CCRF-CEM. The experiment in a line: Induction of apoptosis in human CCRF-CEM cells assessed as activation of caspase 3 at 10 uM measured after 6 hrs by Western blot analysis. The format is functional, cell-based. The method in brief: as §4
The target of data set [6] is T2, Histone deacetylase 8 (Homo sapiens) (UniProt Q9BY41).
T2 sequence (whole entry): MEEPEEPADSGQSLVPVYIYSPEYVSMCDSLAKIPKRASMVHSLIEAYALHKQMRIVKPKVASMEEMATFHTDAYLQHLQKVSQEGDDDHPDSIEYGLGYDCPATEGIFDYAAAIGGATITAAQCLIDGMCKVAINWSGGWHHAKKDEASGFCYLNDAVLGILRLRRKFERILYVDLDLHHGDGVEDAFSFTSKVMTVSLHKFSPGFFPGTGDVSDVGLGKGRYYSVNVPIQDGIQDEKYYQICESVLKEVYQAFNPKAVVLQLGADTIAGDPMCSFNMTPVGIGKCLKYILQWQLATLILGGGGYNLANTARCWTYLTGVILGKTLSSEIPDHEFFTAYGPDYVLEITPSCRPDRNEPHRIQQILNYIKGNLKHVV
In words: Inhibition of recombinant human His6/SUMO-tagged HDAC8 expressed in Escherichia coli (BL21) DE3 pLysS assessed as residual activity at 50 uM using Boc-Lys(trifluoroacetyl)-AMC as substrate preincubated for 60 mins followed by substrate addition and measured after 60 mins by fluorescence assay relative to control. As to conditions: time 120.0 min. The method in brief: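 20 μM Boc-Lys(trifluoroacetyl)-AMC was then added for 60 min at 30 °C, the reaction stopped with 1.7 μM SATFMK and developed with 0.4 mg/ml trypsin, and AMC fluorescence read at Ex 350/Em 450 nm. Triplicates; percent relative activity.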

The subject of data set [7] is CCRF-CEM. The experiment in a line: Cell cycle arrest in human CCRF-CEM cells assessed as decrease in accumulation at G2/M phase measured after 72 hrs by NIM-DAPI staining based flow cytometry. The format is functional. The method in brief: as §3
On the technique in general: In flow cytometry, cells or beads pass a laser one at a time.

For data set [8], the system named is CCRF-CEM. In words: Induction of apoptosis in human CCRF-CEM cells assessed as necrotic cells at CC50 measured after 24 hrs by AnnexinV-FITC/propidium iodide staining based flow cytometry analysis relative to control. Format: functional. In a few lines:
(§5)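 CCRF-CEM cells in RPMI with 10% FBS were seeded in 24-well plates, incubated overnight, given fresh medium, then treated for 24 h. Cells were PBS-washed, spun at 500 g for 5 min at 4 °C, and resuspended in ice-cold binding buffer. They were stained with annexin V-FITC and PI for 15 min on ice in the dark, then read by flow cytometry. Untreated cells were the negative control; triplicates.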

The subject of data set [9] is CCRF-CEM. The experiment in a line: Cytotoxicity against human CCRF-CEM cells assessed as reduction in cell viability measured after 48 hrs by Hoechst 33342/propidium iodide staining based imaging analysis. The format is functional. In a few lines: as §2
The nature of data set [10]: Toxicity in SCID mouse assessed as distress at 1000 mg/kg, ip administered as single dose measured within 6 hrs. Particulars: in vivo. The format is organism-based.
Data set [11] deals with CCRF-CEM. In words: Induction of apoptosis in human CCRF-CEM cells assessed as late apoptotic cells at CC50 measured after 24 hrs by AnnexinV-FITC/propidium iodide staining based flow cytometry analysis relative to control. Format: functional. In a few lines: as §5
The target in data set [12] is T1, Solute carrier family 2, facilitated glucose transporter member 1 (Homo sapiens). The experiment in a line: Inhibition of transport activity of human GLUT1 expressed in hexose transporter deficient VW4000fgy1 yeast cells assessed as reduction in transporter-mediated [14C]-hexose uptake into cells by measuring relative activity at 100 uM measured after 10 mins by scintillation counting method relative to control. The format is cell-based. Details: scale not given: the % may be the effect or the level left. The method in brief: as §1

Calls of active or inactive are those of the source. The rule behind the calls is not given here.

`O=C(CN1C(=O)S/C(=C/c2ccco2)C1=O)Nc1nc2ccccc2s1`: the Activity entry in data set [1] is “Non-Toxic”; in the data set on CCRF-CEM [3] it was “Dose-dependent effect”; in [6], > 50%; with CCRF-CEM [7], “Dose-dependent effect”; in the data set on CCRF-CEM [8], 16.6%; in data set [10], “Non-Toxic”. Further, the Activity in the data set with CCRF-CEM [11] was 55.87%. Also, the inhibition in [2] stood at 100%. For the same molecule, the CC50 turned out to be 44 µM with HS27 and 1.7 µM in the data set on CCRF-CEM [9]. The inhibition entry in [4] was “Active”. Moreover, the result in the data set on CCRF-CEM [5] was Active.
For `O=C(CN1C(=O)S/C(=C/c2ccco2)C1=O)Nc1ccc(Cl)c(Cl)c1`, the inhibition in data set [2] is > 50%. The CC50 in the data set with HS27 was > 100 µM; in the data set with CCRF-CEM [9], 7.8 µM. The Activity is > 50% in data set [6] and 30% in data set [12].
